Assay [1] addresses T1, Bromodomain-containing protein 4 (Homo sapiens, UniProt O60885). The experiment in a line: Inhibition of biotinylated H4 K5,8,12,16Ac peptide binding to GST-tagged BRD4 bromodomain1 (unknown origin) measured after 60 mins by AlphaScreen assay.
For assay [2], the target named is T1, Bromodomain-containing protein 4. Briefly: Inhibition of biotinylated H4 K5,8,12,16Ac peptide binding to GST-tagged BRD4 bromodomain2 (unknown origin) at 100 uM measured after 60 mins by AlphaScreen assay relative to control. In short, it runs like this: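 AlphaScreen proximity assay measuring binding of the tetra-acetylated (K5,8,12,16Ac) biotinylated histone H4 peptide to recombinant BRD4 BD1 or BD2. Buffer was 50 mM HEPES with BSA, at 1% DMSO in the 10X compound dilutions. Compound, bromodomain, peptide and histidine-conjugated acceptor beads were incubated 60 min at room temperature. Streptavidin donor beads were then added for 30 min in the dark, and the endpoint Alpha signal read. Inhibition taken at 100 µM, mean of three independent experiments.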
(Alpha assays give light when donor and acceptor beads are brought close together.)

Assay [3] has as its system A549. Briefly: Antiproliferative activity against human A549 cells assessed as reduction in cell growth measured after 48 hrs by MTT assay. The format is functional, cell-based. The settings on record: A549, 48 h. A digest of the protocol: (§1)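 Cells grown at 37 °C in 5% CO2. MCF-7, A549 and HT-29 cells were kept in RPMI 1640 with 10% FBS and pen/strep. HepG2, A375, NRK-49F and LX-2 cells were kept in high-glucose DMEM with 10% FBS and pen/strep. HLF-1 cells were kept in DMEM/F-12 (1:1) with 10% FBS. Cells seeded for exponential growth, exposed to a concentration range for 48 h, then MTT added for 4 h at 37 °C. Formazan dissolved in DMSO, absorbance read at 490 nm, IC50 fitted.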
On the technique in general: Tetrazolium assays rely on reduction of a dye to a coloured formazan, in cell work by metabolically active cells.

Assay [4] has as its system HT-29. The experiment in a line: Antiproliferative activity against human HT-29 cells assessed as reduction in cell growth measured after 48 hrs by MTT assay. The format is functional, cell-based. To be noted: HT-29, 48 h. In short, it runs like this:
as §1

The subject of assay [5] is HepG2. Briefly: Antiproliferative activity against human HepG2 cells assessed as reduction in cell growth measured after 48 hrs by MTT assay. The format is functional, cell-based. The settings on record: HepG2, 48 h. A digest of the protocol:
as §1

Assay [6] has as its system A-375. The experiment in a line: Antiproliferative activity against human A375 cells assessed as reduction in cell growth measured after 48 hrs by MTT assay. The format is functional, cell-based. The settings on record: A-375, 48 h. In short, it runs like this: as §1
In assay [7] the test system is MCF7. The experiment in a line: Antiproliferative activity against human MCF7 cells assessed as reduction in cell growth measured after 48 hrs by MTT assay. The format is functional, cell-based. The settings on record: MCF7, 48 h. In short, it runs like this:
as §1

Assay [8] addresses T1, Bromodomain-containing protein 4. Briefly: Inhibition of BRD4 in human A375 cells assessed as reduction in c-MYC protein expression measured after 24 hrs by Western blot analysis. The class given is cell-based. In short, it runs like this: (§2)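 Cells (2.5 × 10^5 per well; A375 for c-Myc, HLF-1 for collagen I) were treated for 24 h and lysed on ice. Lysate was clarified at 12,000g for 15 min at 4 °C and protein measured by BCA. 20–40 µg was run on SDS-PAGE and blotted to PVDF, then blocked in 5% milk. Primary antibodies (c-Myc or collagen I, β-actin loading control) overnight, secondary antibody 1 h, fluorescent detection.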

For assay [9], the system named is A-375. Briefly: Induction of apoptosis in human A375 cells at 10 uM measured after 24 hrs by Annexin V-FITC/propidium iodide staining based fluorescence microscopic analysis. The format is functional, cell-based.
Assay [10] is described as follows: Antifibrotic activity against human LX2 cells assessed as reduction in cell growth measured after 48 hrs by MTT assay. The class given is functional, cell-based. To be noted: LX-2, 48 h. A digest of the protocol: as §1
Assay [11] is described as follows: Antifibrotic activity against human HLF1 cells assessed as reduction in cell growth measured after 48 hrs by MTT assay. The class given is functional, cell-based. The settings on record: HLF1, 48 h. In short, it runs like this: as §1
In assay [12] the test system is NRK-49F. Briefly: Antifibrotic activity against rat NRK-49F cells assessed as reduction in cell growth measured after 48 hrs by MTT assay. The class given is functional, cell-based. In short, it runs like this:
as §1

Assay [13] has as its system L02. Briefly: Cytotoxicity against human LO2 cells assessed as reduction in cell growth measured after 24 hrs by MTT assay. The settings on record: L02, 24 h. The format is cell-based.
Assay [14] in a line: Selectivity index, ratio of IC50 for cytotoxicity against human LO2 cells to IC50 for antifibrotic activity against human LX2 cells.
Assay [15] has as its target T1, Bromodomain-containing protein 4. The experiment in a line: Inhibition of BRD4 in human HLF1 cells assessed as reduction in collagen-1 protein expression measured after 24 hrs by Western blot analysis. The format is cell-based. In short, it runs like this: as §2
Background: In western blotting, separated proteins are transferred to a membrane and probed.

Assay [16] has the same target. Briefly: Inhibition of BRD4 in human HLF1 cells assessed as reduction in collagen-1 mRNA expression at 1 uM measured after 24 hrs by RT-PCR analysis. The class given is cell-based. In short, it runs like this: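 HLF-1 cells (2.5 × 10^5 per well) were treated for 24 h. Total RNA was extracted, reverse-transcribed to cDNA, and collagen I transcript measured by quantitative RT-PCR.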

Activity calls are given as the source filed them. The rule behind the calls is not given here.

The text below walks through data of ChEMBL document CHEMBL4392838, “Binding pocket-based design, synthesis and biological evaluation of novel selective BRD4-BD1 inhibitors” (Bioorg Med Chem, 2019).

Broadly, the IC50 is the midpoint of a concentration-inhibition curve. In general, inhibition refers to the change of the read-out against control, counted positive when it falls.

For the compound `Cc1noc(C)c1Cn1c(=O)nc(-c2ccc(Cl)c(Cl)c2)c2c3c(sc21)CC(C(C)(C)C)CC3` (stereo unspecified), the IC50 in assay [1] is 0.56 µM; in assay [3], 24.5 µM; in assay [4], 19.4 µM; in assay [5], 14.5 µM; in [6], 4.9 µM; in [7] it was 16.6 µM. For the same compound, the IC50 in assay [10] is 9.1 µM; in assay [11] it was 13.6 µM; in assay [12] it was 16 µM; in assay [13], 33.2 µM. Besides, the inhibition is 29.9% in [2], “Dose-dependent effect” in assay [8] and “Dose-dependent effect” in assay [15]. Further, in [9], the result was Active. Moreover, in [14], the “Ratio IC50” value was determined as 3.6. For the same compound, the inhibition result in assay [16] was “Active”.
